Assays:
[1] = Inhibition of rat FAAH deltaTM mutant expressed in Escherichia coli using AAMCA as substrate after 15 mins by medium throughput fluorescent assay
Cannabinoid receptor 1 = Cannabinoid receptor 1 (Rattus norvegicus, UniProt P20272); test: Displacement of [3H]CP-55,940 from CB1 receptor in rat brain homogenates; type: tissue-based
Outline: (§1)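 Membranes from rat brain (CB1) or from HEK293 cells overexpressing mouse CB2 were used, with [3H]CP-55,940 as radioligand. Data fitted by nonlinear regression. Ki values come from three independent experiments run in duplicate and are given as the mean of the three.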

Cannabinoid receptor 2 = Cannabinoid receptor 2 (Mus musculus, UniProt P47936); test: Displacement of [3H]CP-55,940 from mouse CB2 receptor expressed in HEK293 cells; type: cell-based; outline: as §1
Cannabinoid receptor 2, sequence (P47936 whole entry): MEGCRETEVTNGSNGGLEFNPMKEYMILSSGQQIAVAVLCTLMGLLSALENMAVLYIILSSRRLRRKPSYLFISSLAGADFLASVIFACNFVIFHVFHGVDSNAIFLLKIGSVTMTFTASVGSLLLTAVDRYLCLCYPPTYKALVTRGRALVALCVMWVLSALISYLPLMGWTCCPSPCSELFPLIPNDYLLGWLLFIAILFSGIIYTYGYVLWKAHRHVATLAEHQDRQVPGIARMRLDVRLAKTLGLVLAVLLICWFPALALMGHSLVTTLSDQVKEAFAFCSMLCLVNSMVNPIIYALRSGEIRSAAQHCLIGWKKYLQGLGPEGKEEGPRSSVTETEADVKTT

Monoglyceride lipase = target: T1, Monoglyceride lipase (Homo sapiens, UniProt Q99685); test: Inhibition of recombinant human hexahistidine-tagged MGL expressed in Escherichia coli using AHMMCE as substrate after 15 mins by medium throughput fluorescent assay
T1 sequence (Q99685 whole entry): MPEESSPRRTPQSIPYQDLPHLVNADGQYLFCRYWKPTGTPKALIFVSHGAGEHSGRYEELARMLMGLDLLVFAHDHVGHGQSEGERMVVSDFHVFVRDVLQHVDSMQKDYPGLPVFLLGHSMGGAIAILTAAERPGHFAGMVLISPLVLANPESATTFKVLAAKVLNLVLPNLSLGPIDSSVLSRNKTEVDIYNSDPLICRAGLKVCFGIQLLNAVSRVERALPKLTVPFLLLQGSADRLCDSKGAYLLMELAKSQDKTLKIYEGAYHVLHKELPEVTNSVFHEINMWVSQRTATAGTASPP

Rattus norvegicus = species: Rattus norvegicus; test: Irreversible inhibition of rat FAAH deltaTM mutant expressed in Escherichia coli assessed as recovery of enzyme activity using AAMCA as substrate at 40 times IC50 treated for 1 hr measured after 80 mins of rapid dilution by medium throughput fluorescent assay; parameters: scale not given: the % may be the effect or the level left
[2] = Inhibition of human FAAH deltaTM mutant expressed in Escherichia coli using AAMCA as substrate after 15 mins by medium throughput fluorescent assay

Cannabinoid receptor 1, sequence (P20272 whole entry): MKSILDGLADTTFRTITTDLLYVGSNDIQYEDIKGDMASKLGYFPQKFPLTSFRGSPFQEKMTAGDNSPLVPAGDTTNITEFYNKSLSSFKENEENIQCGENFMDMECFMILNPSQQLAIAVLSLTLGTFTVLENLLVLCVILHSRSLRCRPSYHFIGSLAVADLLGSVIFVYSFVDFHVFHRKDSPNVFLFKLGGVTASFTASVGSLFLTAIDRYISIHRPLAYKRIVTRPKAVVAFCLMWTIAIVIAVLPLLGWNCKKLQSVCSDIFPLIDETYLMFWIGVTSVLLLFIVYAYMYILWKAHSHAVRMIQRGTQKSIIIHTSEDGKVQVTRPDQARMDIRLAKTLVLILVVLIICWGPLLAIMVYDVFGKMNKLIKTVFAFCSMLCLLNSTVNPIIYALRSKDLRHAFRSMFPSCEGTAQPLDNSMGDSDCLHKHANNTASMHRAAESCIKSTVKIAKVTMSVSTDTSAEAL

| Structure (SMILES) | IC50 [1] [nM] | Ki (Cannabinoid receptor 1) [nM] | Ki (Cannabinoid receptor 2) [nM] | further results |
| --- | --- | --- | --- | --- |
| O=S(=O)(F)CCCCCCCc1ccccc1O | 1.2 | – | – | – |
| O=S(=O)(F)CCCCCCCc1ccccc1 | 37 | – | – | – |
| O=S(=O)(F)CCCCCCCc1ccccc1OCc1ccccc1 | 4.3 | – | – | – |
| O=S(=O)(F)CCCCOc1ccc(OCc2ccccc2)cc1 | 1.2 | 104 | 203 | – |
| COS(=O)(=O)CCCCCCCc1ccc(OCc2ccccc2)cc1 | 269 | – | – | IC50 (Monoglyceride lipase): > 5000 nM |
| O=S(=O)(F)CCCCCc1ccc(OCc2ccccc2)cc1 | 1.5 | 118 | 194 | – |
| O=S(=O)(F)CCCCCc1ccc(O)cc1 | 2.8 | 192 | 577 | Activity (Rattus norvegicus): 8%; IC50 [2]: 5.1 nM |
| O=S(=O)(F)CCCCc1ccccc1 | 88.2 | – | – | – |
| O=S(=O)(F)CCCc1ccccc1 | 205 | – | – | – |
| O=S(=O)(F)CCCCCCCc1ccc(O)cc1 | – | 163 | 698 | – |
| O=S(=O)(F)CCCCCc1ccccc1 | 50.4 | – | – | – |
| O=S(=O)(F)CCCCCCCCc1ccccc1 | 176 | – | – | – |
| O=S(=O)(F)CCCCCCc1ccccc1 | 37.7 | – | – | – |
| O=S(=O)(F)CCCCCCCc1cccc(OCc2ccccc2)c1 | – | 335 | 99 | – |
| O=S(=O)(F)CCCCCCCc1cccc(O)c1 | 2.5 | – | – | – |
